Data taken from paper PMC5248944 (International Journal of Nanomedicine, 2017).

What was measured:
[1] = assay type: physicochemical; conditions: 35°C, 5-FU 1.25 mg/mL in donor phase; control slope = Km
Method in brief: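 Dynamic dialysis was run at 35°C across porous cellulose (12.5 kDa cutoff). The donor held 5 mL of lyophilised-then-regenerated nanoparticles, plain drug solution, or drug with 0.25 mg/mL chitosan HCl; the receiver held 100 mL demineralised water under sink conditions. The receiver was sampled at intervals for HPLC (RP-18, 0.05 M KH2PO4/0.1% triethylamine, UV 266 nm). Ff came from the ln[(Cd/Cd0)×100]-vs-time slope; ≥3 repeats.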

[2] = Dynamic dialysis at 4°C: drug–polymer interactions in TSOH, sol state; assay type: physicochemical; conditions: 5-FU 1.25 mg/mL, printed value is slope ×10^3
Method in brief: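 Sol-state formulations were tested by dynamic dialysis at 4°C. The donor held 5 mL of formulation; the receiver held 100 mL of 0.08 M HCl with β-glycerophosphate. Receiver drug was measured at intervals. Each day's run order was control, two formulations, then control again on the same membrane, with a fresh membrane daily. Bound fraction was taken as 1−Ff from the log-linear slope.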

Q: For `O=c1[nH]cc(F)c(=O)[nH]1` [Control, 5-fluorouracil], which “slope of straight line ± standard deviation, ln[(Cd/Cd0)×100] vs t” value [1] is on record?
A: 0.841±0.029 hours

Q: And the “Modulus of straight-line slope (×10^3) ± SD (n=8)” value [2]?
A: 5.06±0.75 1/minutes
